Published values pooled from the literature.
In brackets after ≈: the same amount, converted by molar mass.
Organism: Staphylococcus epidermidis

SMILES | effect on | technique | strain | concentration | time | quantity | result
O=C1NC(=S)N/C1=C\c1ccc(-c2ccc(N(c3ccccc3)c3ccccc3)cc2)cc1 | microbial growth | broth dilution | ATCC12228 |  |  | MIC | > 1000 µg/mL
CO[C@@H](C(N)=O)[C@H](NC(=O)c1ccc(NC(=O)c2ccc(C#N)cc2)cc1)C(=O)Nc1ccc(C(=O)Nc2ccc(C(=O)Nc3ccc(C(=O)O)cc3)c(O)c2OC(C)C)cc1 | microbial growth |  | DSM28765 |  |  | MIC | ≤ 0.03 µg/mL
N#CC(=Cc1cn(-c2ccccc2)nc1-c1ccccc1)C1=NC(=O)CS1 | microbial killing | broth dilution |  |  |  | MBC | 0.5 µg/mL (≈ 1.35 µM)
O=[N+]([O-])c1ccc2c(N=Nc3ccc4ccccc4c3O)c(O)cc(S(=O)(=O)O)c2c1 | microbial growth | broth dilution |  |  | 24 h | MIC50 | 31 µM (≈ 13.6 µg/mL)
CC1(C)S[C@@H]2[C@H](NC(=O)[C@H](N)c3ccccc3)C(=O)N2[C@H]1C(=O)O | microbial growth | agar dilution | ATCC12228 | 26.93 µM |  | inhibition | 100%
C/C(=C\c1ccc(O)cc1)C(=O)Nc1ccc(C(=O)N[C@@H](CC(N)=O)C(=O)Nc2ccc(C(=O)Nc3ccc(C(=O)Nc4ccc(C(=O)O)cc4)c(O)c3OC(C)C)cc2)cc1 | microbial growth |  | DSM28765 |  |  | MIC | 0.25 µg/mL
CN(C)[C@@H]1C(O)=C(C(N)=O)C(=O)[C@@]2(O)C(O)=C3C(=O)c4c(O)cccc4[C@@](C)(O)[C@H]3C[C@@H]12 | microbial growth | broth dilution | 12228 |  |  | MIC | 100 µM
O=C1NC(=S)S/C1=C\c1ccc(-c2ccc(N(c3ccccc3)c3ccccc3)cc2)c2ccccc12 | microbial killing | broth dilution | ATCC12228 |  |  | MBC | > 1000 µg/mL
Cc1c(NC(=O)CC2=NC(=O)CS2)c(=O)n(-c2ccccc2)n1C | microbial killing | broth dilution |  |  |  | MBC | 1 µg/mL (≈ 2.9 µM)
O=C(O)c1cn(C2CC2)c2cc(N3CCNCC3)c(F)cc2c1=O | microbial growth | broth dilution | ATCC12228 |  |  | MIC | 0.49 µg/mL
CC(C)Oc1c(NC(=O)c2ccc(NC(=O)c3ccc(NC(=O)[C@H](CC(N)=O)NC(=O)c4ccc(NC(=O)c5ccc(C#N)cn5)cc4)cc3)c(OC(C)C)c2O)ccc(C(=O)O)c1O | microbial growth |  | DSM28765 |  |  | MIC | ≤ 0.03 µg/mL
N#CC(=Cc1ccccc1O)C1=NC(=O)C(=Cc2cn(-c3ccccc3)nc2-c2ccccc2)S1 | microbial killing | broth dilution |  |  |  | MBC | 0.25 µg/mL (≈ 0.527 µM)
O=C(O)CN1C(=O)/C(=C/c2c3ccccc3c(-c3ccc(N(c4ccccc4)c4ccccc4)cc3)c3ccccc23)SC1=S | microbial killing | broth dilution | ATCC12228 |  |  | MBC | > 1000 µg/mL
